MC4R ag barr – human MC4R agonism via beta-arrestin; U2OS MC4R beta-arrestin complementation, luminescence; percent of melanotan II response, DMSO zero; activation, % at 8.9 µM; 360,000 compounds, 0.98% hits;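 active means activation above a per-plate cutoff, the mean activation of sample wells on that plate plus 3 SD, cut at about 8% in these data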
Target sequence (P32245 whole entry, looked up): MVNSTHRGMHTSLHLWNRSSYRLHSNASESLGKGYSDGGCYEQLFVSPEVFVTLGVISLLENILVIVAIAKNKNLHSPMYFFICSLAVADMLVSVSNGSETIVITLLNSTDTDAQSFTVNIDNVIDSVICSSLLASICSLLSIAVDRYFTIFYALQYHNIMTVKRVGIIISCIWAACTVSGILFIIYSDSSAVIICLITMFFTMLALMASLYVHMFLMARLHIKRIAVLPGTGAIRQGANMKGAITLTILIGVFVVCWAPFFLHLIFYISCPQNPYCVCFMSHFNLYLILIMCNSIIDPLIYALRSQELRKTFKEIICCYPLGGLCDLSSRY
NTR1 ag – activates human neurotensin receptor 1. P30989. NTR1-U2OS beta-arrestin-GFP spot imaging, agonist mode. activation, % at 20 µM. 330,000 compounds, 0.17% hits. AID 493036;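 active means activation at or above 40% of the spot to cytoplasm intensity ratio, with at least 20 cells analyzed; inconclusive means wells under 20 cells, flagged as cytotoxic or low count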;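 further: 0% = DMSO without peptide and 100% = 100 nM NTR1 peptide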
AI-2 QS modul – modulates the Vibrio harveyi AI-2 quorum sensing system; Vibrio harveyi JMH597 AI-2 luminescence/OD600 ratio, 9 h; stronger effect = lower value; strain lacks LuxN and CqsS sensors; 0 = neutral-control median; activity change, % at 7.5 µM; 300,000 compounds, 0.4% hits; AID 2094; in the data active means activity change below about -75%, passing the limit was not always enough; inconclusive means no clear call, values can overlap the other calls;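 further: luminescence divided by OD600 gain over 9 h not by final OD600 alone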
MC4R antagonist – human MC4R antagonism in cAMP assay; P32245; MC4R-expressing cells, MTII-stimulated cAMP, LANCE TR-FRET; inhibition, % at 6.5 µM; 360,000 compounds, 0.48% hits; AID 540295;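 active means inhibition above its plate's cutoff, the mean of tested wells on that plate plus 3 SD, cut at about 29% in these data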;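 further: 0% = Melanotan II alone and 100% = Melanotan II plus saturating MCL0020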
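System – human MC4R-expressing U2OS cells · Also added – Melanotan II · Dosing – one concentration, 6.5 µM nominal · Timing – 30-min compound, 1-h challenge, 1-h detection, room temperature · Measured by – Eu-cAMP/anti-cAMP TR-FRET, emission 671 nm · Replicates – singlicate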
JMH597 growth – retest Vibrio harveyi JMH597 growth inhibition | OD600 absorbance, 9 h; lacks LuxN and CqsS sensors | growth inhibition, % at 7.5 µM | 750 compounds, 1% hits | shares compounds with AI-2 QS modul;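 active means every replicate shows growth inhibition above 50%; inconclusive means at least half, but not all, replicates pass that cutoff; inactive means fewer than half of replicates pass it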
BB721 const-QS lum – retest counter-screen: lowers luminescence of constitutive-QS Vibrio harveyi BB721; inhibition, % at 7.5 µM; 9 h; AID 2727; shares compounds with AI-2 QS modul; 750 compounds, 95% hits;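 active means inhibition above about 80% in every replicate, not just on average, limit read from the data; inconclusive means at least half of replicates past the limit, but not all; inactive means fewer than half of replicates past the limit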
BB721 growth – retest: blocks Vibrio harveyi BB721 growth; shares compounds with AI-2 QS modul; OD600 absorbance, 9 h; growth inhibition, % at 7.5 µM; 750 compounds, 3% hits;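 active means every replicate shows growth inhibition above 50%; inconclusive means at least half but not all replicates above 50% inhibition; inactive means under half of replicates above 50% inhibition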
AI-2 QS JMH597 – Vibrio harveyi AI-2 signaling luminescence modulation – JMH597 strain, confirmation; Vibrio harveyi JMH597 AI-2 quorum sensing luminescence, 9 h; luxN and CqsS knockout, AI-2 only; 750 compounds, 97% hits; shares compounds with AI-2 QS modul; inhibition, % at 7.5 µM;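 active means every replicate shows more than 75% inhibition of signal versus neutral control wells; inconclusive means half to three quarters of replicates exceed 75% inhibition; inactive means fewer than half of replicates exceed 75% inhibition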
* marks the source's active call; other numbers are inactive results; ? = inconclusive; / = no result given. Hits are enriched below; roughly 1.8% of the tested compounds scored in any of these assays.

SMILES	MC4R ag barr	NTR1 ag	AI-2 QS modul	MC4R antagonist	JMH597 growth	BB721 const-QS lum	BB721 growth	AI-2 QS JMH597
C=CCN(c1ccccc1)S(=O)(=O)c1cccc(C(=O)NCC(c2cccs2)N2CCOCC2)c1 (stereo not given)	-1	1	27	10	/	/	/	/
CN(Cc1ccccc1)C(=O)c1ccc(NC(=O)Cc2ccc(NC(=O)C3CCCN(C(=O)CCc4ccccc4)C3)cc2)cc1 (stereo not given)	0	/	/	-4	/	/	/	/
Cc1ccc(Cc2cnc(NC(=O)c3ccco3)s2)cc1	2	10	-86*	3	27	97*	?	98*
CCc1ccc(OCC(=O)Nc2ccncc2)c(Br)c1	-1	7	-81*	11	30	?	-22	100*
O=C(CNC(=O)c1ccccc1)N/N=C/c1ccccc1Cl	1	0	-90*	2	21	96*	15	97*
O=c1[nH]c(Cc2ccc(Cl)cc2)nc2ccccc12	1	-1	-38	3	/	/	/	/
COc1ccccc1N1CCN(c2nnc(-c3ccc(F)cc3)c3ccccc23)CC1	-2	11	16	-6	/	/	/	/
CC12CCC(=O)N1C(C(=O)N1CCN(c3cccc(Cl)c3)CC1)CS2 (stereo not given)	0	2	/	2	/	/	/	/
CC1CC(C)CN(C(=O)CN2C(=O)NC3(CCCCCCC3)C2=O)C1 (stereo not given)	-1	0	/	10	/	/	/	/
O=C(Nc1cnn(Cc2ccc(Cl)cc2)c1)c1ccc([N+](=O)[O-])cc1	5	1	21	14	/	/	/	/
COc1ccc(CC(=O)Nc2ccc(C(N)=O)cc2)cc1	2	1	?	4	1	85*	-7	89*
O=C1CCCC(=O)N1c1ccc(Oc2ccc(Cl)cc2)cc1	2	-1	-84*	9	-18	89*	-38	92*
Cc1ccc(C2(C)NC(=O)N(CC(=O)NC(=O)NCCC(C)C)C2=O)cc1 (stereo not given)	2	1	-85*	11	-14	90*	-38	95*
Clc1ccc(CSc2nnc(-c3cccnc3)o2)cc1	-1	-1	-93*	10	27	98*	22	99*
Cc1ccc(N(C(=O)Cc2c[nH]c3ccccc23)C(C(=O)NC2CCCCC2)c2ccco2)cc1 (stereo not given)	-1	11	28	9	/	/	/	/
O=C(Cn1c(=O)sc2ccccc21)Nc1ccc(S(=O)(=O)N2CCCCC2)cc1	-1	3	-90*	-2	44	96*	28	99*
COc1cc(NC(=O)Cn2nnc(-c3ccccc3N)n2)cc(OC)c1	3	4	-89*	16	20	98*	19	98*
O=C(CN1C(=O)c2ccccc2C1=O)Nc1ccc(S(=O)(=O)NCC2CCCO2)cc1 (stereo not given)	-2	0	-91*	2	-9	96*	-32	97*
O=C(COc1nncc2ccccc12)Nc1ccc(F)c(F)c1	-2	2	-96*	24	-23	99*	-18	99*
COc1ccc(Cc2nc(-c3ccccc3)no2)cc1	-1	4	-93*	13	13	98*	-44	98*
CC(C)CCNC(=O)NC(=O)COc1ncnc2sccc12	4	-1	-81*	4	-6	96*	5	97*
O=C(NCCc1c[nH]c2ccccc12)c1ccc(Cl)cc1	1	1	-85*	12	0	93*	24	95*
Cn1cc(Br)c(C(=O)N/N=C/c2cc3ccccc3nc2Cl)n1	0	-1	-1	-5	/	/	/	/
COc1ccc(NC(=O)CSc2nc(N)cc(N)n2)cc1S(=O)(=O)N1CCCCC1	0	1	/	12	/	/	/	/
C/C(=N\NC(=O)c1cccc(Br)c1)c1cccnc1	-3	2	0	-6	/	/	/	/
SMILES	MC4R ag barr	NTR1 ag	AI-2 QS modul	MC4R antagonist	JMH597 growth	BB721 const-QS lum	BB721 growth	AI-2 QS JMH597
Cc1ccc(O)c(NC(=O)CCC2CCCCC2)c1	1	-1	-84*	1	17	93*	17	95*
COc1ccccc1CC(=O)N1CCC(CCC(=O)NC2CC2)CC1	-1	0	6	5	/	/	/	/
OCC[C@@H]1C[C@H](O)[C@@H](O)[C@@]2(CCCc3ccccc3O2)O1	2	4	30	3	/	/	/	/
COc1ccc(OC)c2sc(NC(=O)CCS(=O)(=O)c3ccccc3)nc12	-1	4	10	2	/	/	/	/
COc1ccc(CC(=O)Nc2ccc(S(=O)(=O)Nc3nccs3)cc2)cc1	0	0	?	11	-2	84*	3	89*
O=C(Nc1ccc(Nc2ccccc2)cc1)c1ccccc1F	0	3	-86*	0	38	94*	20	94*
CCCOc1ccc(C(=O)NNC(=S)NC(=O)c2ccco2)cc1	-5	2	?	0	/	/	/	/
N#Cc1nc(-c2ccc(F)cc2)oc1NCc1ccco1	0	2	-59	-2	/	/	/	/
Cc1cccc(OCc2nnc(SCC(=O)N3CC(=O)Nc4ccccc43)o2)c1	-3	1	-93*	7	1	96*	0	98*
Nc1nc(-c2ccc(Oc3ccccc3)cc2)cs1	-1	4	-95*	2	-32	96*	-94	98*
COc1ccc(N(CC(=O)Nc2cccc(C)c2)S(=O)(=O)c2ccc(C)cc2)cc1OC	-1	0	9	0	/	/	/	/
O=C(CCl)Nc1ccc(N=Nc2ccccc2)cc1	-2	/	-91*	27	74*	100*	103*	99*
COc1ccccc1CNC(=O)CCNS(=O)(=O)c1cc(Br)cnc1N	-1	0	14	8	/	/	/	/
Oc1ccc(Cl)cc1CNc1nccs1	1	2	-79*	9	26	92*	38	92*
Cc1cn(CC(=O)NCCCn2ccnc2)c(=O)[nH]c1=O	-1	/	/	-7	/	/	/	/
COc1ccc(-n2nc(C(=O)NCC(=O)NC(C)C)c3ccccc3c2=O)cc1Cl	-1	1	32	-7	/	/	/	/
Nc1cc2cccnc2cc1Cl	-2	/	/	-5	/	/	/	/
COC(=O)c1cccc(NC(=O)Cn2cnc3ccccc3c2=O)c1	-1	-1	-94*	-2	12	99*	1	99*
Cc1ccccc1-c1nnc(SCc2ccc(F)cc2)o1	0	0	-92*	1	24	97*	69	97*
O=C(CCN1C(=O)/C(=C/c2ccccc2)SC1=S)Nc1ccccn1	1	3	13	2	/	/	/	/
